Data set [1] is described as follows: Selectivity index, ratio of IC50 for african green monkey Vero cells to IC50 for chloroquine-sensitive Plasmodium falciparum D6. The class given is toxicity, cell-based. The settings on record: Vero cells versus Plasmodium falciparum D6, read-out: Ratio IC50.
Data set [2] concerns Vero. The data set is described as follows: Cytotoxicity against african green monkey Vero cells upto 23.8 […] by neutral dye assay. The class given is cell-based, Chlorocebus sabaeus. The method in brief: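 Vero monkey kidney cells were exposed to compound up to a highest concentration of 23.8, with viability read by neutral red uptake.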
Data set [3] deals with Cryptococcus neoformans. Briefly: Antifungal activity against Cryptococcus neoformans. Format: functional, organism-based. In outline: (§1)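 Yeasts and A. fumigatus were tested by broth microdilution following the NCCLS antifungal standards. The highest test concentration was 20.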
In data set [4] the test system is Escherichia coli. The data set is described as follows: Antimicrobial activity against Escherichia coli ATCC 35218 by CLSI method. Format: functional, organism-based.
For data set [5], the system named is Plasmodium berghei. Briefly: Antimalarial activity against Plasmodium berghei blood-schizont in mouse malaria model assessed as elimination of parasitemia at 50 mg/kg, po for 4 days for 4 days measured after 7 days. Format: functional, organism-based. More on the design: dose 50 mg/kg. The method in brief: (§2)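 P. berghei-infected mice, 6 per group, received compound orally once daily for 4 days at 10, 25, 50 or 100 mg/kg/day. "Active" meant all treated animals were parasitaemia-negative up to D+7. "Curative" meant complete parasite elimination with survival to D+60. Outcomes were recorded as cured/total.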

Data set [6] concerns Pseudomonas aeruginosa. The data set is described as follows: Antimicrobial activity against Pseudomonas aeruginosa ATCC 27853 by CLSI method. The class given is functional, organism-based. The method in brief: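 Antibacterial testing used CLSI/NCCLS broth dilution for aerobically growing bacteria, with 20 as the highest test concentration.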
The subject of data set [7] is Leishmania donovani. The data set is described as follows: Antileishmanial activity against Leishmania donovani promastigote by Alamar Blue assay. The class given is functional, organism-based. On the technique in general: The colour change of resazurin is a common sign of viable cells or microbes.
A short description of data set [8]: Inhibition of beta-hematin formation. The class given is functional.
The test system of data set [9] is Staphylococcus aureus. The data set is described as follows: Antimicrobial activity against Staphylococcus aureus ATCC 29213 by CLSI method. Format: functional, organism-based.
Data set [10] deals with Plasmodium berghei. The data set is described as follows: Antimalarial activity against Plasmodium berghei blood-schizont in mouse malaria model assessed as elimination of parasitemia at 25 mg/kg, po for 4 days for 4 days measured after 7 days. The class given is functional, organism-based. More on the design: dose 25 mg/kg. The method in brief:
as §2

In data set [11] the test system is Candida albicans. The data set is described as follows: Antifungal activity against Candida albicans at 20 ug/ml. Format: functional, organism-based. The method in brief: (§3)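 Broth dilution antifungal testing followed the NCCLS reference method for yeasts, with 20 as the highest test concentration. MIC was the lowest concentration with no detectable growth. MFC was the lowest concentration killing the organism.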

Data set [12] deals with Plasmodium falciparum. The data set is described as follows: Antimalarial activity against chloroquine-resistant Plasmodium falciparum W2 assessed as plasmodial LDH activity. Format: functional, organism-based.
Data set [13] deals with Staphylococcus aureus. Briefly: Antimicrobial activity against methicillin-resistant Staphylococcus aureus ATCC 43300 by CLSI method. Format: functional, organism-based.
Data set [14] deals with Plasmodium falciparum. The data set is described as follows: Antimalarial activity against chloroquine-sensitive Plasmodium falciparum D6 assessed as plasmodial LDH activity. The class given is functional, organism-based.
For data set [15], the system named is Aspergillus fumigatus. The data set is described as follows: Antifungal activity against Aspergillus fumigatus. Format: functional, organism-based. The method in brief: as §1
The test system of data set [16] is Mycobacterium intracellulare. The data set is described as follows: Antimicrobial activity against Mycobacterium intracellulare ATCC 23068 by Franzblau method. Format: functional, organism-based.
Data set [17] relates to Candida albicans. Briefly: Fungicidal activity against Candida albicans at 20 ug/ml. Format: functional, organism-based. In outline:
as §3

The test system of data set [18] is Plasmodium berghei. Briefly: Antimalarial activity against Plasmodium berghei blood-schizont in mouse malaria model assessed as elimination of parasitemia at 10 mg/kg, po for 4 days for 4 days measured after 7 days. More on the design: dose 10 mg/kg. Format: functional, organism-based. The method in brief:
as §2

A short description of data set [19]: Selectivity index, ratio of IC50 for african green monkey Vero cells to IC50 for chloroquine-resistant Plasmodium falciparum W2. The settings on record: Vero cells versus Plasmodium falciparum W2, read-out: Ratio IC50. The class given is toxicity, cell-based.
Data set [20] deals with Plasmodium berghei. The data set is described as follows: Antimalarial activity against Plasmodium berghei blood-schizont in mouse malaria model assessed as disease curative activity at 100 mg/kg, po after 60 days. The class given is functional. In outline: as §2
Data set [21] has as its system Pichia kudriavzevii. The data set is described as follows: Antifungal activity against Candida krusei at 20 ug/ml. Format: functional, organism-based. The method in brief: as §3
Data set [22] concerns Cryptococcus neoformans. Briefly: Fungicidal activity against Cryptococcus neoformans at 20 ug/ml. The class given is functional, organism-based. In outline:
as §3

Data set [23] deals with Nakaseomyces glabratus. The data set is described as follows: Fungicidal activity against Candida glabrata at 20 ug/ml. Format: functional, organism-based. In outline: as §3
The test system of data set [24] is Pichia kudriavzevii. The data set is described as follows: Fungicidal activity against Candida krusei at 20 ug/ml. Format: functional, organism-based. In outline: as §3
In data set [25] the test system is Nakaseomyces glabratus. The data set is described as follows: Antifungal activity against Candida glabrata at 20 ug/ml. Format: functional, organism-based. The method in brief: as §3
Data set [26] in a line: Ratio of chloroquine IC50 to compound IC50 for inhibition of beta-hematin formation.
Setting [27] is: Plasmodium falciparum, W2, read-out: IC50.
[28] abbreviates: Plasmodium falciparum, D6, read-out: IC50.

pIC50: −log10 of the molar value. Converted amounts (≈) assume the structure as drawn. The source made the active and inactive calls.

In general, IC50 refers to the concentration that inhibits the measured activity by half. As a reminder, the MFC is the smallest concentration meeting the test's criterion for killing the fungus. Broadly, the MIC is the lowest concentration found to suppress growth. As a reminder, the pIC50 is the negative decadic logarithm of the IC50, by convention in mol/L. In the case of `COc1cc(NC(C)CCCNC(=O)[C@H](CCCCN)NC(=O)[C@@H](N)CCCCN)c2ncccc2c1` (some centres not stated), the selectivity ratio was more than 11.9 in data set [1] and more than 8.5 in data set [19]. Moreover, the IC50 result was “Non-toxic” in [2]; 7 µg/mL (≈ 13.6 µM) in [3]; “Not Active” in [7]; 2.8 µg/mL (≈ 5.43 µM) in data set [12] (setting [27]); 2 µg/mL (≈ 3.88 µM) in data set [14] (setting [28]). The same compound returned a minimum fungicidal concentration (MFC) in [3] of 20 µg/mL (≈ 38.8 µM). The same compound had an MIC in data set [3] of 10 µg/mL (≈ 19.4 µM). Also, the outcome in data set [4], in data set [6], in data set [9], in data set [11], in data set [13] and in data set [15] was inactive. Further, the result in data set [16] and in data set [17] was inactive. In addition, the result in [5], in data set [10] and in data set [18] was Active. Further, the IC90 entry in data set [7] was “inactive”. In data set [8], the pIC50 is 3.21. Further, in data set [20], the Activity came out at 100%.

Turning to `COc1cc(NC(C)CCCNC(=O)CC[C@@H](NC(=O)[C@H](N)CCCCN)C(=O)O)c2nc(C(C)(C)C)ccc2c1` (some centres not stated), the outcome in data set [21], in data set [22], in data set [23], in data set [4], in [24] and in [6] was inactive. Moreover, the result in data set [25], in data set [9], in [11], in data set [13], in data set [15] and in data set [16] was inactive. The result in data set [17] was inactive. Further, the 50% inhibitory concentration (IC50) entry in data set [2] was “Non-toxic”; in [3] it was 15.2 µg/mL (≈ 26.5 µM); in [7], “Not Active”; in [12], “Not Active”; in data set [14], “Not Active”. For the same compound, it took 20 µg/mL (≈ 34.9 µM) to inhibit growth in data set [3] (MIC). For the same compound, the IC90 entry in [7] is “inactive”. In data set [8], the pIC50 was less than 3.00.

On to `COc1cc(NC(C)CCCNC(=O)C[C@H](NC(=O)[C@@H](N)CCCCN)C(=O)O)c2ncccc2c1` (some centres not stated), for which the results for the selectivity ratio in data set [1] and in data set [19] were more than 183 and more than 91.5, respectively. Besides, the IC50 entry was “Non-toxic” in data set [2], “Not Active” in data set [7], 0.26 µg/mL (≈ 0.517 µM) in [12] (setting [27]) and 0.13 µg/mL (≈ 0.259 µM) in data set [14] (setting [28]). Further, the outcome in [4], in data set [6], in data set [9], in data set [13] and in [16] was inactive. The result in [5], in data set [10] and in data set [18] was Active. Also, the IC90 entry in data set [7] is “inactive”. Also, the Ratio IC50 in data set [26] turned out to be 16. In data set [8], the negative-log IC50 (pIC50) is 5.24. In addition, in data set [20], the Activity worked out at 100%.

Values taken from ChEMBL document CHEMBL2021883, “Amino acid, dipeptide and pseudodipeptide conjugates of ring-substituted 8-aminoquinolines: synthesis and evaluation of anti-infective, β-haematin inhibition and cytotoxic activities” (Eur J Med Chem, 2012).
